Experimental data as given in ChEMBL document CHEMBL1153939, “Novel antagonists of serotonin-4 receptors: synthesis and biological evaluation of pyrrolothienopyrazines” (Bioorg Med Chem, 2009).

Tests used:
[1] = molecular target: 5-hydroxytryptamine receptor 4 (Cavia porcellus) (UniProt O70528); test: Displacement of [3H]GR-113808 from 5HT4 receptor in guinea pig striatum membrane at 10 nM; type: cell membranes
Method in brief: (§1)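 Guinea pig membranes (15 µg protein/mL) incubated 30 min at 37 °C with 0.6 nM [3H]GR113808 in 50 mM HEPES, pH 7.4, with fixed test concentrations. Nonspecific binding defined with 10 µM serotonin.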

[2] = molecular target: 5-hydroxytryptamine receptor 4 (Cavia porcellus, UniProt O70528); test: Displacement of [3H]GR-113808 from 5HT4 receptor in guinea pig striatum membrane; type: cell membranes; method in brief: as §1
Chain of 5-hydroxytryptamine receptor 4 (O70528 whole entry): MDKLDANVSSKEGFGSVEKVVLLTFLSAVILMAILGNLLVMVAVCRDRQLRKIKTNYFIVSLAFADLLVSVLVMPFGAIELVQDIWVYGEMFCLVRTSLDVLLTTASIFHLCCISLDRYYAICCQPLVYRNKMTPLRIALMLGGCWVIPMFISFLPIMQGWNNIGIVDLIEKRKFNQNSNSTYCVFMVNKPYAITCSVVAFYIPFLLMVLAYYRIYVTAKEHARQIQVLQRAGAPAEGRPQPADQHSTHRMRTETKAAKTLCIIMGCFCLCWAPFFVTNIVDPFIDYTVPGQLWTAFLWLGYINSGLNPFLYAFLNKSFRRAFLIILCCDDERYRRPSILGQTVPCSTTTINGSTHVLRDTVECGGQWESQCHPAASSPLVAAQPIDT

[3] = molecular target: 5-hydroxytryptamine receptor 4 (Mus musculus) (UniProt P97288); test: Agonist activity at mouse 5HT4a receptor expressed in african green monkey COS7 cells assessed as cAMP release relative to serotonin; type: functional, cell-based; conditions: COS-7
Chain of 5-hydroxytryptamine receptor 4 (Mus musculus) (P97288 whole entry): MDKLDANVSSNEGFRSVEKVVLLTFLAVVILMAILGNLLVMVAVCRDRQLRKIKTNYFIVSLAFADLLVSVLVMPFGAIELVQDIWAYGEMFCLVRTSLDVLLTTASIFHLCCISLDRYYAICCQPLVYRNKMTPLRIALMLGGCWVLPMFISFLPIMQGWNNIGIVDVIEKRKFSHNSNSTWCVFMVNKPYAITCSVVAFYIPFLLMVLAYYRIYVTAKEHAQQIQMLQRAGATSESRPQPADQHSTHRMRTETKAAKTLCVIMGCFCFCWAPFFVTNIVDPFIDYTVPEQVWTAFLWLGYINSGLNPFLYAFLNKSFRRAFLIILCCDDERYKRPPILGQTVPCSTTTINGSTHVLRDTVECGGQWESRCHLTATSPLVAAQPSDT
Method in brief: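 Mouse 5-HT4(a) receptor transfected by electroporation into COS-7 cells (560 fmol/mg protein). Cells labelled 2 h at 37 °C with [3H]adenine, then exposed to increasing concentrations of test agent in 0.75 mM IBMX and 0.1 µM forskolin. cAMP measured as [3H]ATP→[3H]cAMP conversion after Dowex/alumina separation. Expressed as % of maximal 5-HT stimulation over basal. Mean of four independent experiments.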

[4] = molecular target: 5-hydroxytryptamine receptor 4 (Mus musculus) (UniProt P97288); test: Antagonist activity at mouse 5HT4a receptor expressed in african green monkey COS7 cells assessed as inhibition of 5HT-induced cAMP release relative to serotonin; type: functional, cell-based; parameters: scale not given: the % may be the effect or the level left; conditions: COS-7
Method in brief: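 Antagonist mode on the same transfected COS-7 cells expressing mouse 5-HT4(a). Cells labelled with [3H]adenine, then incubated with 0.75 mM IBMX, 0.1 µM forskolin and test agents for 5 min at 37 °C; stopped with ice-cold 5% TCA. cAMP read as [3H]ATP→[3H]cAMP conversion after Dowex/alumina chromatography. Mean of four independent experiments.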

Mus musculus [5] = test: Acute toxicity in NMRI mouse assessed as behavioral changes at subtoxic <1/4 dose of LD50, ip by CNS activity test; type: organism-based, Central nervous system; conditions: in vivo
Method in brief: (§2)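 Male NMRI mice (20–24 g) given ip drug in saline (10 mL/kg), groups of 4. Behavioural and neurological changes scored against controls by a standardized observation technique at 30 min, 3 h and 24 h post-dose. Approximate LD50 derived from deaths counted at 24 h.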

Mus musculus [6] = test: Acute toxicity in NMRI mouse assessed as induction of convulsions at 100 to 300 mg/kg, ip by CNS activity test; type: organism-based, Central nervous system; parameters: dose 100-300 mg/kg, route intraperitoneal; conditions: in vivo; method in brief: as §2
Mus musculus [7] = test: Toxicity in NMRI mouse assessed as spontaneous alteration performance ar 0.3 to 3 mg/kg, ip by Y-maze test; type: organism-based; parameters: dose 0.3-3 mg/kg, route intraperitoneal; conditions: in vivo
Method in brief: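 Spontaneous alternation in male NMRI mice. Drug given ip in saline at 0.3, 1 and 3 mg/kg, 30 min before testing, with or without scopolamine 1 mg/kg. Four groups per dose: control, scopolamine, drug alone, drug+scopolamine. Alternation % = actual alternations/(total arm entries − 2) × 100. ANOVA plus Fisher PLSD.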

Mus musculus [8] = test: Antinociceptive activity against acetic acid-induced writhing in NMRI mouse assessed as number of stretches at 0.01 mg/kg, ip by writhing test; type: functional; conditions: route intraperitoneal
Method in brief: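 Groups of 8 male NMRI mice (20–24 g). Compound or reference given ip in saline (10 mL/kg) 15 min before ip 0.6% aqueous acetic acid (10 mL/kg). Stretches (back arching, pelvic rotation, hind-limb extension) counted over 10 min, beginning 10 min after acid. ANOVA + Fisher PLSD versus control.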

[9] = molecular target: 5-hydroxytryptamine receptor 1B (Rattus norvegicus, UniProt P28564); test: Displacement of [3H]5OH-tryptamine form 5HT1B receptor in rat cerebral cortex; type: tissue-based
Chain of 5-hydroxytryptamine receptor 1B (P28564 whole entry): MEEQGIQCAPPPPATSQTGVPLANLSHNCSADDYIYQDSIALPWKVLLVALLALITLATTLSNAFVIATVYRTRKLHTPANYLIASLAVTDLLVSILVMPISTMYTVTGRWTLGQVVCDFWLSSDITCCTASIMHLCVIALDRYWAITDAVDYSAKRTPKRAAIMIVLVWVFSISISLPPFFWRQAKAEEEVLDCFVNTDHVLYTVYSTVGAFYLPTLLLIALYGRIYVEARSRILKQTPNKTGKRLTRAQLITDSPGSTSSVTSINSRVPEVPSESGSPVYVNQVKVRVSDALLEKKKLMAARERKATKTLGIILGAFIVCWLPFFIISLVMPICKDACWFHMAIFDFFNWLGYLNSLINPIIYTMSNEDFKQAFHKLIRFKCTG

[10] = molecular target: 5-hydroxytryptamine receptor 1D (Rattus norvegicus, UniProt P28565); test: Displacement of [3H]5OH-tryptamine rat recombinant 5HT1D receptor
Chain of 5-hydroxytryptamine receptor 1D (P28565 whole entry): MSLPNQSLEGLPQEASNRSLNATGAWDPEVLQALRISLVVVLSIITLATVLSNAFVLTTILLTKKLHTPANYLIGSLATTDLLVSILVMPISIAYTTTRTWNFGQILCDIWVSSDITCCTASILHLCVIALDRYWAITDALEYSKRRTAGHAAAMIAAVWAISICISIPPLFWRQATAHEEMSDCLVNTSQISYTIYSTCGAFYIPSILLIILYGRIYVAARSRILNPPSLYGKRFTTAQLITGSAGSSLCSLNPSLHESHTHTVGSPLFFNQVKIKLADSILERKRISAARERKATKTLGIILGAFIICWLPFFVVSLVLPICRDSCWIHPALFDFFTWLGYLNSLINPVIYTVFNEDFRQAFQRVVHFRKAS

[11] = molecular target: 5-hydroxytryptamine receptor 2A (Homo sapiens, UniProt P28223); test: Displacement of [3H]ketanserin form human recombinant 5HT2A receptor
Chain of 5-hydroxytryptamine receptor 2A (P28223 whole entry): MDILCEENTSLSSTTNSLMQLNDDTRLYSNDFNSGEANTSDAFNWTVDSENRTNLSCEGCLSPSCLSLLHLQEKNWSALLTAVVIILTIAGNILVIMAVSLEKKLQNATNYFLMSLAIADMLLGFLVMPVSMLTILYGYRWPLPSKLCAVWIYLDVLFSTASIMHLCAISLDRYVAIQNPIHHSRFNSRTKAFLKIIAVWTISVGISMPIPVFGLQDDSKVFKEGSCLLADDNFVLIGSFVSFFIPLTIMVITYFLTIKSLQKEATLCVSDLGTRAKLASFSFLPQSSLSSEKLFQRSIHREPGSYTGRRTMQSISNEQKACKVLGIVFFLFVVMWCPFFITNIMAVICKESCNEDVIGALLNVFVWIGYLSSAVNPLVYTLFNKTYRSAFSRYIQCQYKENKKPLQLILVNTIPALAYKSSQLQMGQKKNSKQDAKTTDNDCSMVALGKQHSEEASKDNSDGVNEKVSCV

[12] = molecular target: T1, 5-hydroxytryptamine receptor 3A (Homo sapiens, UniProt P46098); test: Displacement of [3H]granisetron from human recombinant 5HT3 receptor
T1 sequence (P46098 whole entry): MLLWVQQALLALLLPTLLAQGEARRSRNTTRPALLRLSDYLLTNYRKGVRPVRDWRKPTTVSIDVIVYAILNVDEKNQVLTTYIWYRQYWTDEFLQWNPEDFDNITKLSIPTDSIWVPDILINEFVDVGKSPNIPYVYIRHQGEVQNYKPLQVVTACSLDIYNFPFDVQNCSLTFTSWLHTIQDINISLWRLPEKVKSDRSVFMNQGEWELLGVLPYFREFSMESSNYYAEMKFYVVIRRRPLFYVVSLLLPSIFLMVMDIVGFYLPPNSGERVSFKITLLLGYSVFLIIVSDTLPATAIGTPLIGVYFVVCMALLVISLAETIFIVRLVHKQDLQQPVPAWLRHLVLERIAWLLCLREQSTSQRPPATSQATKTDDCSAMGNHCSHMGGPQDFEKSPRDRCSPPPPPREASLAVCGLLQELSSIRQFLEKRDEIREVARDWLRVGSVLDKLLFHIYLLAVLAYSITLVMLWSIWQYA

[13] = molecular target: 5-hydroxytryptamine receptor 6 (Homo sapiens, UniProt P50406); test: Displacement of [3H]LSD form human recombinant 5HT6 receptor
Chain of 5-hydroxytryptamine receptor 6 (P50406 whole entry): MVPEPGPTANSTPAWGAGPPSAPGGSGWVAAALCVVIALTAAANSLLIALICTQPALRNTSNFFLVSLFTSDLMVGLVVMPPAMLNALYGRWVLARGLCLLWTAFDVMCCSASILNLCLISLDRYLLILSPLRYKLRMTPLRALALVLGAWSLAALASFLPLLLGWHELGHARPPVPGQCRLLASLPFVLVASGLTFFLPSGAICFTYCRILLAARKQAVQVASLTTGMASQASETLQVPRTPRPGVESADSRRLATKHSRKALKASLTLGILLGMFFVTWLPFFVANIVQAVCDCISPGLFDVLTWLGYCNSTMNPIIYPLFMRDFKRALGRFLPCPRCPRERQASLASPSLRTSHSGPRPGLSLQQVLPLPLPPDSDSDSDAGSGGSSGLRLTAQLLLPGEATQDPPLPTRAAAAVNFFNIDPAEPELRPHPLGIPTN
Method in brief: (§3)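 Membranes from sf9 cells expressing human 5-HT6 (14 µg/mL) or 5-HT7 (38 µg/mL) incubated 90 min at 27 °C with 2 nM [3H]LSD in 50 mM Tris-HCl containing 10 mM MgSO4 and 0.5 mM EDTA. Nonspecific binding defined with clozapine (10 and 250 µM).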

[14] = molecular target: 5-hydroxytryptamine receptor 7 (Homo sapiens, UniProt P34969); test: Displacement of [3H]LSD form human recombinant 5HT7 receptor; method in brief: as §3
Chain of 5-hydroxytryptamine receptor 7 (P34969 whole entry): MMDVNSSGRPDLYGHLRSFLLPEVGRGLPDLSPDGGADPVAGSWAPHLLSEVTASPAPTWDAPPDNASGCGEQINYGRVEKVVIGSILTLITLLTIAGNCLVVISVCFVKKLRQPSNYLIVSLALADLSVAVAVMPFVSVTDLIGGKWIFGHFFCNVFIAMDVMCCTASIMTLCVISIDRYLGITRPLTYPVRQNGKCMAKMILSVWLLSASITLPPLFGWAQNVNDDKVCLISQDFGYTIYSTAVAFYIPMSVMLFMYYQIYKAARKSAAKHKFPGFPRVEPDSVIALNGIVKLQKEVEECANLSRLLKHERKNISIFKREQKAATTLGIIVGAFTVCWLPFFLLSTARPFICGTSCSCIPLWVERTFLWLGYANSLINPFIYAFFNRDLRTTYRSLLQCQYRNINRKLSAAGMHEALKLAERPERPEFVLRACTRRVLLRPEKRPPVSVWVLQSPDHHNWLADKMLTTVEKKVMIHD

[15] = molecular target: Alpha-1A adrenergic receptor (Homo sapiens, UniProt P35348); test: Displacement of [3H]prazosin form human recombinant alpha1A adrenergic receptor
Chain of Alpha-1A adrenergic receptor (P35348 whole entry): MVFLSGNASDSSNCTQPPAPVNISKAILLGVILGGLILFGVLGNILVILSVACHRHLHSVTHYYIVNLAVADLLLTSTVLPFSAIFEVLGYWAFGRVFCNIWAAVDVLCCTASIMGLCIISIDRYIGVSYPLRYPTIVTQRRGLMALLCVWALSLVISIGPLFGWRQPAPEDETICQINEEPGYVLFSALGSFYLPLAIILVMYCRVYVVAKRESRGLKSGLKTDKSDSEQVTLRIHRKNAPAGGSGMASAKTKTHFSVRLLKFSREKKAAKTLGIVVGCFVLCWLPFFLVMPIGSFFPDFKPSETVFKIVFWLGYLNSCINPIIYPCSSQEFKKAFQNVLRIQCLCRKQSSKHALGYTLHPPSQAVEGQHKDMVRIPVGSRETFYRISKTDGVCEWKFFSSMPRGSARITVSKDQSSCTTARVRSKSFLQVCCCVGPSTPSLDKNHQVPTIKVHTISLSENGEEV

[16] = molecular target: Alpha-1D adrenergic receptor (Homo sapiens, UniProt P25100); test: Displacement of [3H]prazosin form human recombinant Alpha-1D adrenergic receptor
Chain of Alpha-1D adrenergic receptor (P25100 whole entry): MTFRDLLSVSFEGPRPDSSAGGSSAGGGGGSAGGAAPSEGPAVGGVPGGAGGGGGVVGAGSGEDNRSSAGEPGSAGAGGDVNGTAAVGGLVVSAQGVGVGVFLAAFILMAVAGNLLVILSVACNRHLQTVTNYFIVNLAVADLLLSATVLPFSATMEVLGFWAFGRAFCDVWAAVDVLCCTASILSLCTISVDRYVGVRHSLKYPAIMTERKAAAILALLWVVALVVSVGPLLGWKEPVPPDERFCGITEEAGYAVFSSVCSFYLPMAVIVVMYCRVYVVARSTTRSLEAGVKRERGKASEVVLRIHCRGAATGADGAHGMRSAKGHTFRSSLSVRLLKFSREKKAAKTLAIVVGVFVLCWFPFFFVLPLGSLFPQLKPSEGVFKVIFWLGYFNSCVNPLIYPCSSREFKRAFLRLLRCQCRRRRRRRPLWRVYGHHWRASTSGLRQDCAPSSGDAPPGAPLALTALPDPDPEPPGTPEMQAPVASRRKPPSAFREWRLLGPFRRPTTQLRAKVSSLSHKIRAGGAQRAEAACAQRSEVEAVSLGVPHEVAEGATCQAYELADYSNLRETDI

[17] = molecular target: Alpha-2C adrenergic receptor (Homo sapiens, UniProt P18825); test: Displacement of [3H]RX821002 form human recombinant Alpha-2C adrenergic receptor
Chain of Alpha-2C adrenergic receptor (P18825 whole entry): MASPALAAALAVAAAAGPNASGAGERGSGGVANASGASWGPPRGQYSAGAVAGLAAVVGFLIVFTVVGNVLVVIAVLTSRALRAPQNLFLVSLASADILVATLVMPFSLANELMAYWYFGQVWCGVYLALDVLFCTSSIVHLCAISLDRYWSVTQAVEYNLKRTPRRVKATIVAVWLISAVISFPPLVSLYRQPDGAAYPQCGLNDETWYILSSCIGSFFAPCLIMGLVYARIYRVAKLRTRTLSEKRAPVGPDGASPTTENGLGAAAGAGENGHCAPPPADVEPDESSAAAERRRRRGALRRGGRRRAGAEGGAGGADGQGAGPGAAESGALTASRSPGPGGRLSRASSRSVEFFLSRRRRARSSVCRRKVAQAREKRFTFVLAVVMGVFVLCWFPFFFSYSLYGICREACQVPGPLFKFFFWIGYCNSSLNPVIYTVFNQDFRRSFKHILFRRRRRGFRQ

[18] = molecular target: 5-hydroxytryptamine receptor 4 (Cavia porcellus) (UniProt O70528); test: Displacement of [3H]GR-113808 from 5HT4 receptor in guinea pig striatum membrane at 1 uM; type: cell membranes; method in brief: as §1

Chain of 5-hydroxytryptamine receptor 4 (Cavia porcellus) (O70528 whole entry): as the sequence (O70528 whole entry) above

Question: With `CCCN1CCC(COc2nc3scc(C)c3n3cccc23)CC1` as the compound, how does the inhibition [1] read?
Answer: 78%

Question: What about the Ki [2] of the same compound?
Answer: 1.74 nM

Question: And the Activity [3]?
Answer: 20%

Question: What about the Activity [4] of the same compound?
Answer: 80%

Question: What about the Activity (Mus musculus [5]) of the same compound?
Answer: Toxic

Question: And the Activity (Mus musculus [6])?
Answer: Toxic

Question: And the Activity (Mus musculus [7])?
Answer: Non-toxic

Question: And the Activity (Mus musculus [8])?
Answer: 17.2

Question: And the IC50 [9]?
Answer: > 10000 nM

Question: And the IC50 [10]?
Answer: 4570 nM

Question: And the IC50 [11]?
Answer: > 10000 nM

Question: And the IC50 [12]?
Answer: 6.92 nM

Question: And the IC50 [13]?
Answer: > 10000 nM

Question: And the IC50 [14]?
Answer: > 1000 nM

Question: And the IC50 [15]?
Answer: 74.1 nM

Question: What about the IC50 [16] of the same compound?
Answer: 204 nM

Question: And the IC50 [17]?
Answer: 741 nM

Question: What about the inhibition [18] of the same compound?
Answer: 100%
